Measured values as given in ChEMBL document CHEMBL4028905, “A Unique Approach to Design Potent and Selective Cyclic Adenosine Monophosphate Response Element Binding Protein, Binding Protein (CBP) Inhibitors” (J Med Chem, 2017).
Active and inactive are the calls of the source. The rule behind the calls is not given here.

molecular target: T1, Bromodomain-containing protein 9 (Homo sapiens, UniProt Q9H8M2); assay: Inhibition of His tagged recombinant BRD9 (unknown origin) by TR-FRET assay; conditions: not given
T1 sequence (Q9H8M2 whole entry): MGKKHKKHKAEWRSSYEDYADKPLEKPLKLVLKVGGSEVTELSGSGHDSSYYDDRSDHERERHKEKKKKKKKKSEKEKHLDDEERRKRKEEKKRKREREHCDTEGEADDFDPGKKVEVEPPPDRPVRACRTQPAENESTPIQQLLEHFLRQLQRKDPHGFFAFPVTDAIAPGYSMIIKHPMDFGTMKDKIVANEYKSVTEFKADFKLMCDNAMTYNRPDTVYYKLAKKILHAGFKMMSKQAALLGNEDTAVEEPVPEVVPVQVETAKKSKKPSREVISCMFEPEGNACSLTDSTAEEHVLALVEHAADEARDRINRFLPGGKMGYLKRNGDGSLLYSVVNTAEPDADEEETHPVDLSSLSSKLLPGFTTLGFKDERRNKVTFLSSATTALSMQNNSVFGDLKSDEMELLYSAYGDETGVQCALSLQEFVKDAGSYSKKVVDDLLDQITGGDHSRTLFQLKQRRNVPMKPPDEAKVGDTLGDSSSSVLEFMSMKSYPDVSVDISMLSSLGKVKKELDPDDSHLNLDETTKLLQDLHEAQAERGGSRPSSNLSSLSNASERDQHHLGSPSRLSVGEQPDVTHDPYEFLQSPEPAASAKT
Summary of the method: (§1)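 Recombinant His-tagged bromodomains purified by Ni affinity, tag removed with thrombin, checked by mass spectrometry. Assay is TR-FRET competition against a biotinylated small-molecule ligand. Normalized inhibition vs concentration fit to 4-parameter Hill equation; […] for optimization.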

SMILES	IC50 [µM]
C[C@@H]1CC(=O)Nc2cccc(N3CCCc4cc(-c5cnn(C)c5)c(C(F)F)cc43)c2N1	> 20

molecular target: Chromatin remodeling regulator CECR2 (Homo sapiens, UniProt Q9BXF3); assay: Inhibition of His tagged recombinant CECR2 (unknown origin) by TR-FRET assay; conditions: not given; summary of the method: as §1

SMILES	IC50 [µM]
C[C@@H]1CC(=O)Nc2cccc(N3CCCc4cc(-c5cnn(C)c5)c(C(F)F)cc43)c2N1	> 20

tested on: not listed separately; assay: Intrinsic clearance in human liver microsomes at 1 uM in presence of NADPH by LC-MS/MS analysis; assay type: ADME, microsome; conditions: read-out: CLH

SMILES	CLint scaled at 1 µM [mL/min/kg]
Cn1cc(-c2cc3c(cc2C(F)F)N(c2ccc4c(c2)n(C)c(=O)n4C)CCC3)cn1	16
Cn1cc(-c2cc3c(cc2C(F)F)N(c2cc(N4CCOCC4)c4c(c2)n(C)c(=O)n4C)CCC3)cn1	15
CNC(=O)c1c[nH]c2cnc(N3CCCc4cc(-c5cnn(C)c5)c(C(F)F)cc43)cc12	6.9
Cn1cc(-c2cc3c(cc2C(F)F)N(c2ccc4sc(=O)n(C)c4c2)CCC3)cn1	17
CNC(=O)c1c[nH]c2ccc(N3CCCc4cc(-c5cnn(C)c5)c(C(F)F)cc43)cc12	13

molecular target: CREB-binding protein/Histone acetyltransferase p300 (Homo sapiens, UniProt Q09472+Q92793); assay: Inhibition of P300/CBP in human MV4-11 cells assessed as reduction in MYC expression after 4 hrs by luminescence based assay; assay type: cell-based; conditions: not given
Summary of the method: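 MV-4-11 cells plated at 10,000 per well in RPMI1640 with 10% FBS and 2 mM L-glutamine. Compounds added in DMSO at a final 0.1% and incubated 4 h at 37 °C before MYC expression read-out; EC50 derived.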

SMILES	EC50 [µM]
Cn1cc(-c2cc3c(cc2C(F)F)N(c2ccc4c(c2)n(C)c(=O)n4C)CCC3)cn1	1
Cn1cc(-c2cc3c(cc2C(F)F)N(c2cc(N4CCOCC4)c4c(c2)n(C)c(=O)n4C)CCC3)cn1	0.012
CNC(=O)c1c[nH]c2cnc(N3CCCc4cc(-c5cnn(C)c5)c(C(F)F)cc43)cc12	0.36
CNC(=O)c1c[nH]c2ccc(N3CCCc4cc(-c5cnn(C)c5)c(C(F)F)cc43)cc12	2.2

tested on: not listed separately; assay: Intrinsic clearance in rat liver microsomes at 1 uM in presence of NADPH by LC-MS/MS analysis; assay type: ADME, microsome; conditions: read-out: CLH

SMILES	CLint scaled at 1 µM [mL/min/kg]
Cn1cc(-c2cc3c(cc2C(F)F)N(c2ccc4c(c2)n(C)c(=O)n4C)CCC3)cn1	38
Cn1cc(-c2cc3c(cc2C(F)F)N(c2cc(N4CCOCC4)c4c(c2)n(C)c(=O)n4C)CCC3)cn1	23
CNC(=O)c1c[nH]c2cnc(N3CCCc4cc(-c5cnn(C)c5)c(C(F)F)cc43)cc12	17
Cn1cc(-c2cc3c(cc2C(F)F)N(c2ccc4sc(=O)n(C)c4c2)CCC3)cn1	39
CNC(=O)c1c[nH]c2ccc(N3CCCc4cc(-c5cnn(C)c5)c(C(F)F)cc43)cc12	20

organism: Homo sapiens; assay: Selectivity ratio of IC50 for His tagged recombinant CBP (unknown origin) to IC50 for His tagged recombinant BRD4 bromodomain 1 (unknown origin); conditions: not given

SMILES	Ratio IC50
Cc1ccc(S(=O)(=O)Nc2ccc3c(c2)CCC(=O)N3C)s1	4.4

molecular target: T2, CREB-binding protein (Homo sapiens, UniProt Q92793); assay: Inhibition of His tagged recombinant CBP (unknown origin) at 50 uM by HTS assay; conditions: not given
Summary of the method: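 HTS TR-FRET competition of biotinylated ligand binding to recombinant His-tagged CBP bromodomain (tag thrombin-cleaved after Ni affinity). Highest concentration tested 50 μM. IC50 from 4-parameter Hill fit of normalized inhibition, reported as geometric mean of 2–8 replicates.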
Target sequence in this assay (Q92793 2-2442 limits assumed): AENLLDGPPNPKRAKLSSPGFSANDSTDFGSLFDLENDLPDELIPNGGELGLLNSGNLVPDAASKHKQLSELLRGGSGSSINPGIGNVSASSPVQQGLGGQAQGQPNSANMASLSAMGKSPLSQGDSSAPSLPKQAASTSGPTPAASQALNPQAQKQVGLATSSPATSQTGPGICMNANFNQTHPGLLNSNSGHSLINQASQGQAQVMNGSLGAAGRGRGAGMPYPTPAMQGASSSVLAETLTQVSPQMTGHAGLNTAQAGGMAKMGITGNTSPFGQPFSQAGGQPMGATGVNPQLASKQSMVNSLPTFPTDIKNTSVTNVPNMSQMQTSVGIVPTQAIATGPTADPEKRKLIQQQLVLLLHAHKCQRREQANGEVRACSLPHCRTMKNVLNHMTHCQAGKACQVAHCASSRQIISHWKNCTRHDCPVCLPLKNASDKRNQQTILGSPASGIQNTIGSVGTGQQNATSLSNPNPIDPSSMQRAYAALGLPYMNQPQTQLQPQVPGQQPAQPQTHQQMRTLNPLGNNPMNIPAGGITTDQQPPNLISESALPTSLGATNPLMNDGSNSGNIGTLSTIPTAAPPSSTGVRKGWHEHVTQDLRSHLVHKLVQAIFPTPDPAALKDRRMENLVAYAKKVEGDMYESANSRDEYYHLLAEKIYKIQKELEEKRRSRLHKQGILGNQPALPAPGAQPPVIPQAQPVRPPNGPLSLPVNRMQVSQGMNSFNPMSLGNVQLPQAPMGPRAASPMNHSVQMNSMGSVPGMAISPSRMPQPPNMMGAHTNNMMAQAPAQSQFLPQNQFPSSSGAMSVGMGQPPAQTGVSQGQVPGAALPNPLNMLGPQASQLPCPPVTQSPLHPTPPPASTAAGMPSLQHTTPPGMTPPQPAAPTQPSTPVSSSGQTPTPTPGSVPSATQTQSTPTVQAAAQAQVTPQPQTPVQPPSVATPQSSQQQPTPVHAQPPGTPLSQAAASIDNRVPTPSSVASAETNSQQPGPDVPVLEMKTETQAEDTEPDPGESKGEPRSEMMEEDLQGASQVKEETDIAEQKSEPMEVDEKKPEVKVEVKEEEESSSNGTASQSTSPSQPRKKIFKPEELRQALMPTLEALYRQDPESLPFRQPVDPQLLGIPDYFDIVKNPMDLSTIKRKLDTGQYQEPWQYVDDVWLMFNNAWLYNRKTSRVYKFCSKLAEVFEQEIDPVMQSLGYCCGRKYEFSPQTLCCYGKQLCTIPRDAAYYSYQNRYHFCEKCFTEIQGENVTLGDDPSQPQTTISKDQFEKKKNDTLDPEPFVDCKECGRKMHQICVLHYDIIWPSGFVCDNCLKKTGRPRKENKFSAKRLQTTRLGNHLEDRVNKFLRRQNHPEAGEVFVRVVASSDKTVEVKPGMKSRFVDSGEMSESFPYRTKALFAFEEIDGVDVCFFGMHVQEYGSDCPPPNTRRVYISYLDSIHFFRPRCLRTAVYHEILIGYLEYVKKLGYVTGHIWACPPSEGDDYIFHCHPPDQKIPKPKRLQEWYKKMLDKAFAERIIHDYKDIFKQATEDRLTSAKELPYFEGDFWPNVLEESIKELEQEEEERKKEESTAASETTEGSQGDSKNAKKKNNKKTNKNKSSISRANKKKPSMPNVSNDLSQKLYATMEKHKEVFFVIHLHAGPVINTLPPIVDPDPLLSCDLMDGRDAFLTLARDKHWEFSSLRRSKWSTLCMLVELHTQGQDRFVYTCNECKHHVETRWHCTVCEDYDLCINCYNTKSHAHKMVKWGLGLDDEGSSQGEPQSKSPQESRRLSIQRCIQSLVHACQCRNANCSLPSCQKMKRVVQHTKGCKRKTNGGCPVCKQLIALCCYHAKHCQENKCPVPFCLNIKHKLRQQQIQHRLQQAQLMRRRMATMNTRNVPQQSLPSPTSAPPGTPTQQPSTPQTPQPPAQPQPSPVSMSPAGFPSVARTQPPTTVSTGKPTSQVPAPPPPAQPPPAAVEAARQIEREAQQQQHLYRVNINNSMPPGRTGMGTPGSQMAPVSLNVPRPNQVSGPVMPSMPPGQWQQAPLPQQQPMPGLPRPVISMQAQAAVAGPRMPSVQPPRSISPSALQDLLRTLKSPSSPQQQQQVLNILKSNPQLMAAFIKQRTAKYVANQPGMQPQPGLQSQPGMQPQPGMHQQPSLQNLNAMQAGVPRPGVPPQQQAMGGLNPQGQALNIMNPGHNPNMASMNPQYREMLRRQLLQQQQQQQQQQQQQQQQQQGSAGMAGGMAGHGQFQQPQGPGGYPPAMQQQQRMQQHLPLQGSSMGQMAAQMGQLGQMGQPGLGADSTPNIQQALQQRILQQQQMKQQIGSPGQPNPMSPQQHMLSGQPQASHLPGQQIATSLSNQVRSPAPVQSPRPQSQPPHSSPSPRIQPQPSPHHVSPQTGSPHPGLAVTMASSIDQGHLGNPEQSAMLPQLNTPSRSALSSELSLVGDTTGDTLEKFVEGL

SMILES	inhibition
Cn1c(=O)sc2cc(N)ccc21	Active
COC(=O)c1c[nH]c2ccccc12	Active

molecular target: Bromodomain-containing protein 4 (Homo sapiens, UniProt O60885); assay: Inhibition of His tagged recombinant BRD4 bromodomain 1 (unknown origin) by TR-FRET assay; conditions: not given; summary of the method: as §1

SMILES	IC50 [µM]
CNC(=O)c1cnn2c(C3CCCN3)ccnc12 (stereo not given)	> 84
Cn1c(=O)sc2cc(N)ccc21	> 100
COC(=O)c1c[nH]c2ccccc12	> 100
C[C@H]1Nc2c(cccc2N2CCCc3cc(-c4cnn(C)c4)c(C(F)F)cc32)NC1=O	> 20
CNC(=O)Nc1cc(OC)cc(NC(=O)NS(=O)(=O)c2cc(C)c(CCOC)s2)n1	> 20
CNC(=O)c1ccc2nccc(N3CCCc4cc(-c5cnn(C)c5)c(C(F)F)cc43)c2c1	> 20
CNC(=O)c1cnn2ccc(N3CCCc4cc(-c5cnn(C)c5)c(C(F)F)cc43)nc12	> 20
CN1C(=O)CCc2ccc(N3CCCc4cc(-c5cnn(C)c5)c(C(F)F)cc43)cc21	> 20

Next, values leading:

IC50 [µM]	SMILES
4.1	Cn1cc(-c2cc3c(cc2C(F)F)N(c2ccc4c(c2)n(C)c(=O)n4C)CCC3)cn1
> 20	CC(=O)N1CCc2c(cc(N3CCCc4cc(-c5cnn(C)c5)c(C(F)F)cc43)c(=O)n2C)C1
1.1	Cn1cc(-c2cc3c(cc2C(F)F)N(c2cc(N4CCOCC4)c4c(c2)n(C)c(=O)n4C)CCC3)cn1
> 20	CNC(=O)Nc1cc(OC)cc(N2CCCc3cc(-c4cnn(C)c4)c(C(F)F)cc32)n1
4.5	C[C@@H]1CC(=O)Nc2cccc(N3CCCc4cc(-c5cnn(C)c5)c(C(F)F)cc43)c2N1
> 20	CCOC(=O)c1cnc2ccc(C(=O)OC)cc2c1Nc1cccc(C(=O)O)c1
13	COc1cccc2c1N(CCCNC(=O)c1cccc3c1N[C@H](C)C(=O)N3)CCC2
3.9	CNC(=O)c1c[nH]c2cnc(N3CCCc4cc(-c5cnn(C)c5)c(C(F)F)cc43)cc12
7.4	CNC(=O)N1CCOc2ccc(N3CCCc4cc(-c5cnn(C)c5)c(C(F)F)cc43)cc2C1
18	Cn1cc(-c2cc3c(cc2C(F)F)N(c2ccc4sc(=O)n(C)c4c2)CCC3)cn1
12	CNC(=O)c1c[nH]c2ccc(N3CCCc4cc(-c5cnn(C)c5)c(C(F)F)cc43)cc12
52	CC(=O)N1CCc2c(cc(-c3cccc(Cl)c3)c(=O)n2CC2CC2)C1
6.9	CC(=O)N1CCCc2cc(N3CCCc4cc(-c5cnn(C)c5)c(C(F)F)cc43)ccc21
5.2	Cc1ccc(S(=O)(=O)Nc2ccc3c(c2)CCC(=O)N3C)s1
74	CCC(=O)N1CCCc2cc(NS(=O)(=O)c3ccc(F)cc3C)ccc21

molecular target: T2, CREB-binding protein; assay: Inhibition of His tagged recombinant CBP (unknown origin) by TR-FRET assay; conditions: not given; summary of the method: as §1
Target sequence in this assay (Q92793 whole entry): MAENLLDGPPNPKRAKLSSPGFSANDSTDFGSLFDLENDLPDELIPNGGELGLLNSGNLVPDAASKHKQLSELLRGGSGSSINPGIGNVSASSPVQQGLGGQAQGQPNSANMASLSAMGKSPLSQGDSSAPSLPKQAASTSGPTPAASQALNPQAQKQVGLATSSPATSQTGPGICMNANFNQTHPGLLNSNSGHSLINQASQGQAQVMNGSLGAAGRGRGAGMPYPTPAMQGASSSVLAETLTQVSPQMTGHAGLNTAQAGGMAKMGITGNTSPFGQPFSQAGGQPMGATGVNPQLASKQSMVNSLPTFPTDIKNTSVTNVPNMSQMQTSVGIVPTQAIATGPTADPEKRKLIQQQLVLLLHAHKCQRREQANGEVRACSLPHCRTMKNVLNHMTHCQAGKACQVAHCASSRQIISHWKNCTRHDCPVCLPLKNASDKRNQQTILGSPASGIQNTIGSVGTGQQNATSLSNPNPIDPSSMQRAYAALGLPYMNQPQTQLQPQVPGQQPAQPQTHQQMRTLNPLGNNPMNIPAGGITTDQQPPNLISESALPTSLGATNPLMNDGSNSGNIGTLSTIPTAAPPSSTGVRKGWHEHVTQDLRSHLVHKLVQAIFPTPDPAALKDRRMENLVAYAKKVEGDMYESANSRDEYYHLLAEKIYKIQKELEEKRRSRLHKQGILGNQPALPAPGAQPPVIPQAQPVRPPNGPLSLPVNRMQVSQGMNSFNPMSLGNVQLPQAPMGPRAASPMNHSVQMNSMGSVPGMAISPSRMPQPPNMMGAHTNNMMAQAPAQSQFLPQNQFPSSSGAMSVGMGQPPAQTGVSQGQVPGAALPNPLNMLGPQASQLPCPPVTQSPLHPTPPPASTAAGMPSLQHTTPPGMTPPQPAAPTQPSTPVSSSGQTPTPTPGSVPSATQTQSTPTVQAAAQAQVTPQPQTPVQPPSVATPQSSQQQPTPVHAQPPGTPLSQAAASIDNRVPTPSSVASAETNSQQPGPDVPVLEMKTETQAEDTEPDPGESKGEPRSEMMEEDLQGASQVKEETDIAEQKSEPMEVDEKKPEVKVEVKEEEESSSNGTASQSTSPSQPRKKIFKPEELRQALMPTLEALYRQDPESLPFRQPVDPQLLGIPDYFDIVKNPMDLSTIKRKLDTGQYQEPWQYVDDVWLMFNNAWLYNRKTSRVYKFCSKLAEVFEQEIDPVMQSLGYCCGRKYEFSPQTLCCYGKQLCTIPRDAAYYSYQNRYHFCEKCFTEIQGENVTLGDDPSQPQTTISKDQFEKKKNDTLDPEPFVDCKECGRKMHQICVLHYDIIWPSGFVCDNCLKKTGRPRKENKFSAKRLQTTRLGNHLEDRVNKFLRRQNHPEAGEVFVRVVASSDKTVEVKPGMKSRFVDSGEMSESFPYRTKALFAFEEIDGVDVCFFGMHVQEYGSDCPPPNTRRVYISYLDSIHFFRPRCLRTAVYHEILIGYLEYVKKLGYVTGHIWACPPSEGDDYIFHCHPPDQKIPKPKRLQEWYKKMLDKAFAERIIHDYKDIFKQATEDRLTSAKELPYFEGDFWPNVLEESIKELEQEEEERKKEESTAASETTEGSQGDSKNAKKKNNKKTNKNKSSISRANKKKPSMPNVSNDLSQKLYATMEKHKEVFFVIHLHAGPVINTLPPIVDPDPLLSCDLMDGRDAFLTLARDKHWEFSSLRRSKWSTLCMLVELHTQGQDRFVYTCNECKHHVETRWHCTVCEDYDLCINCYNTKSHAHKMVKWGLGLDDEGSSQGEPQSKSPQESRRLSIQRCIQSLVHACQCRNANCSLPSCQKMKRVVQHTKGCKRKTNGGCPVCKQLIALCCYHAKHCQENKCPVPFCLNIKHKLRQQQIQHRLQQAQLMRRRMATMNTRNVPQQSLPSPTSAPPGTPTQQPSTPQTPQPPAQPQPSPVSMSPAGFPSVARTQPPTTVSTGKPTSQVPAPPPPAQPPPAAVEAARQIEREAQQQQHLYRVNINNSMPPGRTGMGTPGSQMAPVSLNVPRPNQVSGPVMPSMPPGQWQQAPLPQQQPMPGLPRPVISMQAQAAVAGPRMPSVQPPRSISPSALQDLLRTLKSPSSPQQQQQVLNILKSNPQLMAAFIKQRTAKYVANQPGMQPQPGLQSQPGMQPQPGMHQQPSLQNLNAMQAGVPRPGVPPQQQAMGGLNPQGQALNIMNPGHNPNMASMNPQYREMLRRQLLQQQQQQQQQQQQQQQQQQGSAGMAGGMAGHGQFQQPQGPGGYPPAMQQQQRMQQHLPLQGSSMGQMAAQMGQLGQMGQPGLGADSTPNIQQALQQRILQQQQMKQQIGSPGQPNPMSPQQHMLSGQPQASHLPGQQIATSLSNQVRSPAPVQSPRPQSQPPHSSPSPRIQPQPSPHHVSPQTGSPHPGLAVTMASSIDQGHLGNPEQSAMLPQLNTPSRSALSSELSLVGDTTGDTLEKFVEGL

SMILES	IC50 [µM]
CNC(=O)c1cnn2c(C3CCCN3)ccnc12 (stereo not given)	32
Cn1c(=O)sc2cc(N)ccc21	> 100
COC(=O)c1c[nH]c2ccccc12	99
CNC(=O)Nc1cc(OC)cc(NC(=O)NS(=O)(=O)c2cc(C)c(CCOC)s2)n1	0.27
CNC(=O)c1cnn2ccc(N3CCCc4cc(-c5cnn(C)c5)c(C(F)F)cc43)nc12	1.4
CN1C(=O)CCc2ccc(N3CCCc4cc(-c5cnn(C)c5)c(C(F)F)cc43)cc21	0.038

Further lines, results first:

IC50 [µM]	SMILES
0.02	Cn1cc(-c2cc3c(cc2C(F)F)N(c2ccc4c(c2)n(C)c(=O)n4C)CCC3)cn1
0.0036	Cn1cc(-c2cc3c(cc2C(F)F)N(c2cc(N4CCOCC4)c4c(c2)n(C)c(=O)n4C)CCC3)cn1
0.0034	C[C@@H]1CC(=O)Nc2cccc(N3CCCc4cc(-c5cnn(C)c5)c(C(F)F)cc43)c2N1
0.23	CCOC(=O)c1cnc2ccc(C(=O)OC)cc2c1Nc1cccc(C(=O)O)c1
0.013	CNC(=O)N1CCOc2ccc(N3CCCc4cc(-c5cnn(C)c5)c(C(F)F)cc43)cc2C1
0.0095	CNC(=O)c1c[nH]c2ccc(N3CCCc4cc(-c5cnn(C)c5)c(C(F)F)cc43)cc12
0.54	CC(=O)N1CCc2c(cc(-c3cccc(Cl)c3)c(=O)n2CC2CC2)C1
0.45	CC(=O)N1CCCc2cc(N3CCCc4cc(-c5cnn(C)c5)c(C(F)F)cc43)ccc21
23	Cc1ccc(S(=O)(=O)Nc2ccc3c(c2)CCC(=O)N3C)s1
3	CCC(=O)N1CCCc2cc(NS(=O)(=O)c3ccc(F)cc3C)ccc21

tested on: not listed separately; assay: Intrinsic clearance in mouse liver microsomes at 1 uM in presence of NADPH by LC-MS/MS analysis; assay type: ADME, microsome; conditions: read-out: CLH

SMILES	CLint scaled at 1 µM [mL/min/kg]
Cn1cc(-c2cc3c(cc2C(F)F)N(c2ccc4c(c2)n(C)c(=O)n4C)CCC3)cn1	61
Cn1cc(-c2cc3c(cc2C(F)F)N(c2cc(N4CCOCC4)c4c(c2)n(C)c(=O)n4C)CCC3)cn1	48
CNC(=O)c1c[nH]c2cnc(N3CCCc4cc(-c5cnn(C)c5)c(C(F)F)cc43)cc12	39
Cn1cc(-c2cc3c(cc2C(F)F)N(c2ccc4sc(=O)n(C)c4c2)CCC3)cn1	71
CNC(=O)c1c[nH]c2ccc(N3CCCc4cc(-c5cnn(C)c5)c(C(F)F)cc43)cc12	47

organism: Homo sapiens; assay: Selectivity ratio of IC50 for His tagged recombinant BRD4 bromodomain 1 (unknown origin) to IC50 for His tagged recombinant CBP (unknown origin); conditions: not given

SMILES	Ratio IC50
CNC(=O)c1cnn2c(C3CCCN3)ccnc12 (stereo not given)	> 2.6
CCC(=O)N1CCOc2c(cc(-c3ccc(OC)c(OC)c3)cc2OC[C@H]2CCCN(C)C2)C1	34
COC(=O)c1c[nH]c2ccccc12	> 1
C[C@@H]1CC(=O)Nc2cccc(-c3ccc4c(c3)c(-c3cnn(C)c3)nn4C)c2N1	370
CNC(=O)Nc1cc(OC)cc(NC(=O)NS(=O)(=O)c2cc(C)c(CCOC)s2)n1	> 74
CNC(=O)c1ccc2nccc(N3CCCc4cc(-c5cnn(C)c5)c(C(F)F)cc43)c2c1	> 590
CNC(=O)c1cnn2ccc(N3CCCc4cc(-c5cnn(C)c5)c(C(F)F)cc43)nc12	> 14
CN1C(=O)CCc2ccc(N3CCCc4cc(-c5cnn(C)c5)c(C(F)F)cc43)cc21	> 530

Other lines, results leading:

Ratio IC50	SMILES
210	Cn1cc(-c2cc3c(cc2C(F)F)N(c2ccc4c(c2)n(C)c(=O)n4C)CCC3)cn1
> 430	CC(=O)N1CCc2c(cc(N3CCCc4cc(-c5cnn(C)c5)c(C(F)F)cc43)c(=O)n2C)C1
310	Cn1cc(-c2cc3c(cc2C(F)F)N(c2cc(N4CCOCC4)c4c(c2)n(C)c(=O)n4C)CCC3)cn1
> 170	CNC(=O)Nc1cc(OC)cc(N2CCCc3cc(-c4cnn(C)c4)c(C(F)F)cc32)n1
1300	C[C@@H]1CC(=O)Nc2cccc(N3CCCc4cc(-c5cnn(C)c5)c(C(F)F)cc43)c2N1
> 87	CCOC(=O)c1cnc2ccc(C(=O)OC)cc2c1Nc1cccc(C(=O)O)c1
22	COc1cccc2c1N(CCCNC(=O)c1cccc3c1N[C@H](C)C(=O)N3)CCC2
780	CNC(=O)c1c[nH]c2cnc(N3CCCc4cc(-c5cnn(C)c5)c(C(F)F)cc43)cc12
570	CNC(=O)N1CCOc2ccc(N3CCCc4cc(-c5cnn(C)c5)c(C(F)F)cc43)cc2C1
1300	CNC(=O)c1c[nH]c2ccc(N3CCCc4cc(-c5cnn(C)c5)c(C(F)F)cc43)cc12
96	CC(=O)N1CCc2c(cc(-c3cccc(Cl)c3)c(=O)n2CC2CC2)C1
> 15	CC(=O)N1CCCc2cc(N3CCCc4cc(-c5cnn(C)c5)c(C(F)F)cc43)ccc21
0.23	Cc1ccc(S(=O)(=O)Nc2ccc3c(c2)CCC(=O)N3C)s1
25	CCC(=O)N1CCCc2cc(NS(=O)(=O)c3ccc(F)cc3C)ccc21
